Shown are actives, neighbours in structure and some others; about 3.7% of the full set was active somewhere.
hERG protect – hERG (human) protection from proarrhythmic block; Q12809; CHO-hERG, FluxOR thallium flux, dofetilide IC70 present; 0.51% of 310,000 active; AID 1511; activation (rescue from dofetilide block), less the hit threshold, % at 10 µM;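 active means activation above the mean of controls blocked by dofetilide plus 5 SD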;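 further: thallium influx through hERG after potassium depolarization seen as dye fluorescence rise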
Kir21 inh – inhibitors of mouse Kir2.1 inward-rectifier potassium channel; P35561; HEK293-Kir2.1, FluxOR thallium flux fluorescence; hits give low values; B-score at 10 µM; 0.85% of 310,000 active;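 active means fluorescence ratio B-score at or below minus 3 SD of library scores, with starting-brightness B-score within 2 SD, cut at about -4.2 in these data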;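 further: channel flux triggered by added potassium and thallium sulfate stimulus; B-score of peak minus minimum fluorescence over baseline after thallium stimulus; more negative B-score means stronger Kir2.1 block with less thallium influx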
KCNK9 inh – human KCNK9 channel inhibition. Q9NPC2. HEK293 KCNK9, FluxOR thallium flux fluorescence; hits give low values. B-score at 10 µM. 1.2% of 310,000 active. AID 488922;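 active means ratio B-score over 3 SD below the library mean, with starting fluorescence within 5 SD of its mean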;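 further: negative B-score means less thallium flux so channel inhibition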
KCNQ1 pot – potentiates or activates the human KCNQ1 potassium channel; P51787; CHO-K1 KCNQ1, thallium flux FluxOR fluorescence; hits give high values; B-score at 10 µM; 0.35% of 310,000 active;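 active means fluorescence ratio B-score, a plate-corrected score, at least three library SD, with initial intensity B-score within 5 SD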
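Test system: CHO-K1 cells stably expressing KCNQ1 / Medium: assay buffer / Also added: depolarizing K+/Tl+ stimulus, K2SO4 and Tl2SO4 each 12.5 mM in 5x stock / Incubation: 90 min dye loading and 20 min compound exposure, both at room temperature / Signal: thallium influx via FluxOR fluorescence, kinetic imaging / Evaluation: B score of baseline-normalized fluorescence ratio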
KCNK3 block – human KCNK3 channel inhibition, primary screen | O14649 | CHO-KCNK3 thallium flux, FluxOR fluorescence; hits give low values | B-score at 10 µM | 0.84% of 340,000 active | AID 602410;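 active means B-score under library mean minus 4 SD, starting fluorescence ratio at most library mean plus 5 SD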;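 further: more negative B-score means stronger inhibition of thallium flux through KCNK3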
Target sequence (O14649 whole entry, looked up): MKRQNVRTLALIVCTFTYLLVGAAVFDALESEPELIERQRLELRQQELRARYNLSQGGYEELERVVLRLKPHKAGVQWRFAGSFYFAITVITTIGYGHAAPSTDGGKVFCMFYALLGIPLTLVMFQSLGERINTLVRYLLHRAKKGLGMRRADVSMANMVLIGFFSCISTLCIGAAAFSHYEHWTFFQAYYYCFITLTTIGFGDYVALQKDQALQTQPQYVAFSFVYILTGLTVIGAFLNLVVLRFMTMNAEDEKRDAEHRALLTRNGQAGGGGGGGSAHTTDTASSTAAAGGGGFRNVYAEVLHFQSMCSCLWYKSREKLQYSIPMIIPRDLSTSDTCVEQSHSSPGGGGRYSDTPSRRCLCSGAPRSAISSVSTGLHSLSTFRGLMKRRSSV
KCNQ1 inh – inhibitors of human KCNQ1 potassium channel. CHO-K1 KCNQ1, FluxOR thallium flux fluorescence; hits give high values. B-score at 10 µM. 1.3% of 310,000 active. AID 2642;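 active means compounds whose thallium flux B-score, printed positive for inhibition, exceeds three library SD while starting fluorescence stays within three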;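 further: channel opened by potassium depolarization with thallium stimulus after 20 min compound exposure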
Hits are given with their value; n = inactive; x = not tested or not shown.

SMILES	hERG protect	Kir21 inh	KCNK9 inh	KCNQ1 pot	KCNK3 block	KCNQ1 inh
Oc1c(N=NC(=S)Nc2ccccc2F)c2ccccc2n1Cc1cccc(Cl)c1	16	n	n	n	n	n
O=C(c1ccc(O)cc1)c1ccc(O)cc1O	n	n	n	n	n	n
CCOC(=O)NC(=O)CSc1ccc(C)cc1C	n	n	n	n	n	n
CN(C)N=Nc1ccc(S(=O)(=O)/N=C(\O)c2ccccc2)cc1	n	n	n	n	n	n
C=CCn1c(COc2ccccc2)nnc1SC(C)C(=O)N/N=C/c1cc(Cl)ccc1O (stereo unspecified)	n	n	n	n	n	7
CCOC(=O)C1=C(C)N=C2c3ccccc3C(=O)C2C1c1ccc(Cl)cc1 (stereo unspecified)	n	n	-8	n	-10	n
CC1CCCCC1NC(=O)c1cccc(N2C(=O)C3C4C=CC(C4)C3C2=O)c1 (stereo unspecified)	n	n	n	n	n	n
CCCCCCNC(=O)C(C#N)c1nc2ccccc2nc1N1CCOCC1 (stereo unspecified)	n	n	-6.77	n	n	7
O=C1Nc2ccccc2/C1=C/c1cnc(-c2ccccc2)[nH]1	n	n	-6.6	n	n	n
C/C=C/C=C/[C@H]1Cc2cc(O)cc(O)c2O1	n	-4.3	n	n	x	n
Cc1ccc(NC(=O)NNC(=O)COc2ccc(Cl)cc2)cc1	n	n	n	n	n	n
Cc1ccccc1C(=O)NC(=S)N(C)C1CCCCC1	n	n	n	n	n	n
CS(=O)(=O)N1CCN=C1SCc1ccc([N+](=O)[O-])cc1	n	n	n	n	n	n
CCOc1ccc(CCNC(=O)c2cc(S(=O)(=O)N3CCOCC3)ccc2C)cc1OCC	n	n	n	n	n	n
COc1ccc(OC)c(NC(=O)C(=O)NNC(=O)COc2ccc(Br)cc2C)c1	103.9	n	n	66	n	n
O=C(c1ccc2c(c1)OCO2)C1CCCN(Cc2ccc(OC(F)F)cc2)C1 (stereo unspecified)	n	-10	n	n	n	n
CC(C)(C)C1=CC(O)(c2ccccc2)C=C(C(C)(C)C)C1=O	n	n	n	n	n	8
O=c1c(-c2ccccc2)[n+]([O-])c2ccccc2n1O	13	n	n	n	n	n
Oc1ccc2ccccc2c1/C=N/Nc1nnc(-c2ncc[nH]2)c2ccccc12	n	n	n	n	n	8
CC1(C)NC(=O)N(CCOCCOc2ccccc2-c2ccccc2)C1=O	n	-5.4	n	n	n	n
O=C(COC(=O)c1ccc(CSc2ccc(Cl)cc2)cc1)Nc1ccccc1	n	n	n	n	n	n
Cc1cc(N)ccc1NC(=O)CN1CCOCC1	n	n	n	n	n	n
CCOC(=O)c1ccc(NC(=O)Cn2nnc(-c3ccccc3)n2)cc1	14	n	n	n	n	n
CCNC(=S)N1CCn2cccc2C1c1ccc(F)cc1 (stereo unspecified)	n	n	-8	n	n	n
CC(=O)Oc1ccc(-c2cc3ccc(OC(C)=O)cc3oc2=O)cc1	n	n	n	n	n	n
SMILES	hERG protect	Kir21 inh	KCNK9 inh	KCNQ1 pot	KCNK3 block	KCNQ1 inh
c1ccc2c(OCCCCN3CCOCC3)cccc2c1	n	n	n	n	n	n
O=C1c2ccccc2NC(c2ccc(Br)s2)N1O (stereo unspecified)	21	n	n	22	n	n
Cc1cc(NC(=O)c2cccs2)n(-c2nc3ccccc3[nH]2)n1	n	n	n	n	n	n
N#CC1=C(N)N(c2ccccc2)C(c2ccco2)C1(C#N)C#N (stereo unspecified)	n	n	n	n	n	n
Cn1c(=O)c(C#N)c(-c2ccc(F)cc2)c2cc(C(=O)c3cc(Cl)cc(Cl)c3O)cnc21	n	n	n	n	n	11
COc1cc(/C=N/NC(=O)c2ccc(F)cc2)ccc1OC(=O)c1ccco1	n	n	n	n	n	n
O=[N+]([O-])c1c(C(Cl)Cl)nn(-c2ccccc2)c1N1CCOCC1	n	n	n	n	n	n
COc1ccc(/C=C2\Sc3ccc(C(=O)NCCN4CCCCCC4)cc3N(C)C2=O)cc1	n	n	n	n	n	9
CC(C)OC(=O)/C(=C/c1ccc2c(c1)c1ccccc1n2C)NC(=O)c1ccccc1	n	n	-7.6	n	n	n

Source: PubChem BioAssay
